Results from ChEMBL document CHEMBL1149652, “Synthesis and structure-activity relationship study of cytotoxic germanicane- and lupane-type 3beta-O-monodesmosidic saponins starting from betulin” (Bioorg Med Chem, 2007).

Assays:
[1] = system: A549; assay: Cytotoxicity against human A549 cells assessed as cell viability after 48 hrs; type: functional, cell-based; details: A549, 48 h
Summary of the method: (§1)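 Cells from ATCC grown in MEM with Earle's salts, L-glutamine, 10% FBS, vitamins, essential amino acids, sodium pyruvate, penicillin/streptomycin, 37 °C, 5% CO2. Exponentially growing cells seeded at 5 × 10^3 per well, adhered 16 h, then exposed 48 h to increasing concentrations from DMSO stocks (final DMSO 0.5% v/v). Resazurin fluorescence read (ex 530/em 590 nm), blank-subtracted, expressed as survival versus control wells. IC50 given as mean ± standard deviation, three experiments in triplicate.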

[2] = system: DLD-1; assay: Cytotoxicity against human DLD1 cells assessed as cell viability after 48 hrs; type: functional, cell-based; details: DLD-1, 48 h; summary of the method: as §1
[3] = Cytotoxicity against human WS1 cells assessed as cell viability after 48 hrs; type: cell-based; details: WS1, 48 h; summary of the method: as §1

| Compound | IC50 [1] | IC50 [2] | IC50 [3] |
| --- | --- | --- | --- |
| C=C(C)[C@@H]1CC[C@]2(CO)CC[C@]3(C)[C@H](CC[C@@H]4[C@@]5(C)CC[C@H](O[C@H]6O[C@H](CO)[C@@H](O)[C@H](O)[C@@H]6O)C(C)(C)[C@@H]5CC[C@]43C)[C@@H]12 | 7.3 µM | 10.1 µM | 5.1 µM |
| C=C(C)[C@@H]1CC[C@]2(C(=O)O)CC[C@]3(C)[C@H](CC[C@@H]4[C@@]5(C)CC[C@H](O[C@@H]6O[C@H](CO)[C@@H](O)[C@H](O)[C@H]6O)C(C)(C)[C@@H]5CC[C@]43C)[C@@H]12 | > 75 µM | – | – |
| C=C(C)[C@@H]1CC[C@]2(C(=O)O)CC[C@]3(C)[C@H](CC[C@@H]4[C@@]5(C)CC[C@H](O[C@H]6O[C@H](CO)[C@@H](O)[C@H](O)[C@@H]6O)C(C)(C)[C@@H]5CC[C@]43C)[C@@H]12 | 34 µM | 15 µM | 13 µM |
| CC1(C)CC[C@]23CC[C@]4(C)[C@H](CC[C@@H]5[C@@]6(C)CC[C@H](O[C@H]7OC[C@H](O)[C@H](O)[C@H]7O)C(C)(C)[C@@H]6CC[C@]54C)[C@H]2[C@@H]1OC3 | > 75 µM | > 75 µM | > 75 µM |
| CC1(C)CC[C@]23CC[C@]4(C)[C@H](CC[C@@H]5[C@@]6(C)CC[C@H](O[C@@H]7OC[C@@H](O)[C@H](O)[C@H]7O)C(C)(C)[C@@H]6CC[C@]54C)[C@H]2[C@@H]1OC3 | > 75 µM | > 75 µM | > 75 µM |
| CC1(C)CC[C@]23CC[C@]4(C)[C@H](CC[C@@H]5[C@@]6(C)CC[C@H](O[C@@H]7O[C@H](CO)[C@H](O)[C@H](O)[C@H]7O)C(C)(C)[C@@H]6CC[C@]54C)[C@H]2[C@@H]1OC3=O | > 75 µM | > 75 µM | > 75 µM |
| CC1(C)CC[C@]23CC[C@]4(C)[C@H](CC[C@@H]5[C@@]6(C)CC[C@H](O[C@@H]7OC[C@@H](O)[C@H](O)[C@H]7O)C(C)(C)[C@@H]6CC[C@]54C)[C@H]2[C@@H]1OC3=O | > 75 µM | > 75 µM | > 75 µM |
| CC1(C)CC[C@]23CC[C@]4(C)[C@H](CC[C@@H]5[C@@]6(C)CC[C@H](O[C@@H]7O[C@H](CO)[C@H](O)[C@H](O)[C@H]7O)C(C)(C)[C@@H]6CC[C@]54C)[C@H]2[C@@H]1OC3 | 30 µM | 40 µM | 30 µM |
| CC1(C)CC[C@]23CC[C@]4(C)[C@H](CC[C@@H]5[C@@]6(C)CC[C@H](O[C@H]7O[C@H](CO)[C@@H](O)[C@H](O)[C@@H]7O)C(C)(C)[C@@H]6CC[C@]54C)[C@H]2[C@@H]1OC3=O | > 75 µM | > 75 µM | > 75 µM |
| C=C(C)[C@@H]1CC[C@]2(C(=O)O)CC[C@]3(C)[C@H](CC[C@@H]4[C@@]5(C)CC[C@H](OC(C)=O)C(C)(C)[C@@H]5CC[C@]43C)[C@@H]12 | 18 µM | 20 µM | 57 µM |
| C=C(C)[C@@H]1CC[C@]2(C(=O)O)CC[C@]3(C)[C@H](CC[C@@H]4[C@@]5(C)CC[C@H](O[C@@H]6O[C@H](CO)[C@H](O)[C@H](O)[C@H]6O)C(C)(C)[C@@H]5CC[C@]43C)[C@@H]12 | > 75 µM | > 75 µM | > 75 µM |
| C=C(C)[C@@H]1CC[C@]2(C(=O)O)CC[C@]3(C)[C@H](CC[C@@H]4[C@@]5(C)CC[C@H](O[C@@H]6OC[C@@H](O)[C@H](O)[C@H]6O)C(C)(C)[C@@H]5CC[C@]43C)[C@@H]12 | 15 µM | 18 µM | 20 µM |
| CC1(C)CC[C@]23CC[C@]4(C)[C@H](CC[C@@H]5[C@@]6(C)CC[C@H](O[C@@H]7O[C@H](CO)[C@@H](O)[C@H](O)[C@H]7O)C(C)(C)[C@@H]6CC[C@]54C)[C@H]2[C@@H]1OC3=O | > 75 µM | > 75 µM | > 75 µM |
| C[C@@H]1O[C@H](O[C@H]2CC[C@]3(C)[C@H]4CC[C@@H]5[C@H]6[C@@H]7OC(=O)[C@@]6(CCC7(C)C)CC[C@@]5(C)[C@]4(C)CC[C@H]3C2(C)C)[C@@H](O)[C@@H](O)[C@@H]1O | > 75 µM | > 75 µM | > 75 µM |
| C=C(C)[C@@H]1CC[C@]2(CO)CC[C@]3(C)[C@H](CC[C@@H]4[C@@]5(C)CC[C@H](O[C@@H]6O[C@H](CO)[C@@H](O)[C@H](O)[C@H]6O)C(C)(C)[C@@H]5CC[C@]43C)[C@@H]12 | > 75 µM | > 75 µM | > 75 µM |
| C=C(C)[C@@H]1CC[C@]2(CO)CC[C@]3(C)[C@H](CC[C@@H]4[C@@]5(C)CC[C@H](O[C@@H]6O[C@H](CO)[C@H](O)[C@H](O)[C@H]6O)C(C)(C)[C@@H]5CC[C@]43C)[C@@H]12 | > 75 µM | > 75 µM | > 75 µM |
| C=C(C)[C@@H]1CC[C@]2(CO)CC[C@]3(C)[C@H](CC[C@@H]4[C@@]5(C)CC[C@H](O[C@@H]6OC[C@@H](O)[C@H](O)[C@H]6O)C(C)(C)[C@@H]5CC[C@]43C)[C@@H]12 | > 75 µM | > 75 µM | > 75 µM |
| CC1(C)CC[C@]23CC[C@]4(C)[C@H](CC[C@@H]5[C@@]6(C)CC[C@H](O[C@@H]7O[C@H](CO)[C@@H](O)[C@H](O)[C@H]7O)C(C)(C)[C@@H]6CC[C@]54C)[C@H]2[C@@H]1OC3 | 31 µM | 40 µM | 40 µM |
| C[C@@H]1O[C@H](O[C@H]2CC[C@]3(C)[C@H]4CC[C@@H]5[C@H]6[C@@H]7OC[C@@]6(CCC7(C)C)CC[C@@]5(C)[C@]4(C)CC[C@H]3C2(C)C)[C@@H](O)[C@@H](O)[C@@H]1O | > 75 µM | > 75 µM | > 75 µM |
| CC1(C)CC[C@]23CC[C@]4(C)[C@H](CC[C@@H]5[C@@]6(C)CC[C@H](O[C@H]7OC[C@H](O)[C@H](O)[C@H]7O)C(C)(C)[C@@H]6CC[C@]54C)[C@H]2[C@@H]1OC3=O | > 75 µM | > 75 µM | > 75 µM |
| CC1(C)CC[C@]23CC[C@]4(C)[C@H](CC[C@@H]5[C@@]6(C)CC[C@H](O[C@H]7O[C@H](CO)[C@@H](O)[C@H](O)[C@@H]7O)C(C)(C)[C@@H]6CC[C@]54C)[C@H]2[C@@H]1OC3 | > 75 µM | > 75 µM | > 75 µM |
| CC1(C)CC[C@]23CC[C@]4(C)[C@H](CC[C@@H]5[C@@]6(C)CC[C@H](O)C(C)(C)[C@@H]6CC[C@]54C)[C@H]2[C@H]1OC3=O | > 75 µM | > 75 µM | > 75 µM |
| CC1(C)CC[C@]23CC[C@]4(C)[C@H](CC[C@@H]5[C@@]6(C)CC[C@H](O)C(C)(C)[C@@H]6CC[C@]54C)[C@H]2[C@H]1OC3 [ALLOBETULIN] | > 75 µM | > 75 µM | > 75 µM |
